ChEMBL document CHEMBL1125138, “1,3-Dialkyl-3-acyltriazenes, a novel class of antineoplastic alkylating agents” (J Med Chem, 1990)

How the values were obtained:
[1] = tested on: RPMI-7951; experiment: Evaluated for the inhibitory concentration required to cause growth inhibition of RPMI7951 melanoma cell line using the MTT Cytotoxicity Assay; type: functional, cell-based; conditions: Homo sapiens
Summary of the method: (§1)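 MTT microculture tetrazolium growth assay on human cell lines and normal fibroblasts. Cells seeded at 1000 cells/well, with compound added 24 h after plating. Cultures then incubated a further 6 days at 37 °C before MTT read-out of growth versus untreated cells.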

[2] = tested on: OVCAR-4; experiment: Evaluated for the inhibitory concentration required to cause growth inhibition of OVCAR-4 ovarian cell line using the MTT Cytotoxicity Assay; type: functional, cell-based; conditions: Homo sapiens; summary of the method: as §1
[3] = Evaluated for the antineoplastic activity against LOX amelanotic melanoma tumor xenograft in nude mice after administering 3 injections (intra peritoneally) at a dose of 50 mg/kg; type: functional, Homo sapiens
Summary of the method: (§2)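 Nude mice bearing human tumor xenografts; compound given intraperitoneally as three injections at 4-day intervals. Antitumor activity expressed as % T/C at each dose level. Performed under the NCI Developmental Therapeutics Program.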

[4] = tested on: DOD-1; experiment: Evaluated for the inhibitory concentration required to cause growth inhibition of DOD-1 breast cell line using the MTT Cytotoxicity Assay; type: functional, cell-based; conditions: Homo sapiens; summary of the method: as §1
[5] = tested on: MX1; experiment: Evaluated for the antineoplastic activity against MX-1 mammary tumor xenograft in nude mice after administering 3 injections (intra peritoneally) at a dose of 150 mg/kg; type: functional, Homo sapiens; summary of the method: as §2
[6] = tested on: A673; experiment: Evaluated for the inhibitory concentration required to cause growth inhibition of A673Mer+ sarcoma cell line using the MTT Cytotoxicity Assay; type: functional, cell-based; conditions: Homo sapiens; summary of the method: as §1
[7] = tested on: NCI-H23; experiment: Evaluated for the inhibitory concentration required to cause growth inhibition of H23 cell line of lung using the Microculture Tetrazolium (MTT) Cytotoxicity Assay; type: functional, cell-based; conditions: Homo sapiens; summary of the method: as §1
[8] = Evaluated for the antineoplastic activity against LX-1 lung (small cell) tumor xenograft in nude mice after administering 3 injections (intra peritoneally) at a dose of 50 mg/kg; type: functional, Homo sapiens; summary of the method: as §2
[9] = tested on: HOS-TE85; experiment: Evaluated for the inhibitory concentration required to cause growth inhibition of TE85Mer+ sarcoma cell line using the MTT Cytotoxicity Assay; type: functional, cell-based; conditions: Homo sapiens; summary of the method: as §1
[10] = tested on: OVCAR-3; experiment: Evaluated for the inhibitory concentration required to cause growth inhibition of OVCAR-3 ovarian cell line using the MTT Cytotoxicity Assay; type: functional, cell-based; conditions: Homo sapiens; summary of the method: as §1
[11] = tested on: CCD 19Lu; experiment: Evaluated for the inhibitory concentration required to cause growth inhibition of CCD-19Lu fibroblasts cell line using the MTT Cytotoxicity Assay; type: functional, cell-based; conditions: Homo sapiens; summary of the method: as §1
[12] = tested on: MCF7; experiment: Evaluated for the inhibitory concentration required to cause growth inhibition of MCF-7 breast cell line using the MTT Cytotoxicity Assay; type: functional, cell-based; conditions: Homo sapiens; summary of the method: as §1
[13] = tested on: MAR BEL fibroblasts cell line; experiment: Evaluated for the inhibitory concentration required to cause growth inhibition of MAR BEL fibroblasts cell line using the MTT Cytotoxicity Assay; type: functional, cell-based; conditions: Homo sapiens; summary of the method: as §1
[14] = tested on: A549; experiment: Evaluated for the antineoplastic activity against A549 lung (nonsmall cell) tumor xenograft in nude mice after administering 3 injections (intra peritoneally) at a dose of 200 mg/kg; type: functional, Homo sapiens; summary of the method: as §2
[15] = Evaluated for the antineoplastic activity against M5 sarcoma tumor xenograft in nude mice after administering 4 injections (intra peritoneally) at a dose of 50 mg/kg; type: functional, Mus musculus
Summary of the method: (§3)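 M5 sarcoma-bearing mice given four intraperitoneal injections at 4-day intervals. Activity reported as % T/C per dose. Performed under the NCI Developmental Therapeutics Program.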

[16] = Evaluated for the antineoplastic activity against LX-1 lung (small cell) tumor xenograft in nude mice after administering 3 injections (intra peritoneally) at a dose of 25 mg/kg; type: functional, Homo sapiens; summary of the method: as §2
[17] = tested on: A549; experiment: Evaluated for the antineoplastic activity against A549 lung (nonsmall cell) tumor xenograft in nude mice after administering 3 injections (intra peritoneally) at a dose of 100 mg/kg; type: functional, Homo sapiens; summary of the method: as §2
[18] = tested on: LOX IMVI; experiment: Evaluated for the inhibitory concentration required to cause growth inhibition of LOX melanoma cell line using the MTT Cytotoxicity Assay; type: functional, cell-based; conditions: Homo sapiens; summary of the method: as §1
[19] = tested on: NCI-H522 (Homo sapiens); experiment: Evaluated for the inhibitory concentration required to cause growth inhibition of H522 cell line of lung using the Microculture Tetrazolium (MTT) Cytotoxicity Assay
[20] = tested on: MX1; experiment: Evaluated for the antineoplastic activity against MX-1 mammary tumor xenograft in nude mice after administering 3 injections (intra peritoneally) at a dose of 300 mg/kg; type: functional, Homo sapiens; summary of the method: as §2
[21] = tested on: NCI-H358; experiment: Evaluated for the inhibitory concentration required to cause growth inhibition of H358M cell line of lung using the Microculture Tetrazolium (MTT) Cytotoxicity Assay; type: functional, cell-based; conditions: Homo sapiens; summary of the method: as §1
[22] = Evaluated for the antineoplastic activity against LX-1 lung (small cell) tumor xenograft in nude mice after administering 3 injections (intra peritoneally) at a dose of 100 mg/kg; type: functional, Homo sapiens; summary of the method: as §2
[23] = tested on: NCI-H125; experiment: Evaluated for the inhibitory concentration required to cause growth inhibition of H125 cell line of lung using the Microculture Tetrazolium (MTT) Cytotoxicity Assay; type: functional, cell-based; conditions: Homo sapiens; summary of the method: as §1
[24] = Evaluated for the antineoplastic activity against LOX amelanotic melanoma tumor xenograft in nude mice after administering 3 injections (intra peritoneally) at a dose of 100 mg/kg; type: functional, Homo sapiens; summary of the method: as §2
[25] = tested on: A498; experiment: Evaluated for the inhibitory concentration required to cause growth inhibition of A498Rem- renal cell line using the MTT Cytotoxicity Assay; type: functional, cell-based; conditions: Homo sapiens; summary of the method: as §1
[26] = tested on: A549; experiment: Evaluated for the inhibitory concentration required to cause growth inhibition of A549Rem- cell line of lung using the MTT Cytotoxicity Assay; type: functional, cell-based; conditions: Homo sapiens; summary of the method: as §1
[27] = Evaluated for the antineoplastic activity against M5 sarcoma tumor xenograft in nude mice after administering 4 injections (intra peritoneally) at a dose of 12.5 mg/kg; type: functional, Mus musculus; summary of the method: as §3
[28] = Evaluated for the antineoplastic activity against LOX amelanotic melanoma tumor xenograft in nude mice after administering 3 injections (intra peritoneally) at a dose of 12.5 mg/kg; type: functional, Homo sapiens; summary of the method: as §2
[29] = tested on: WiDr; experiment: Evaluated for the inhibitory concentration required to cause growth inhibition of WiDR colon cell line using the MTT Cytotoxicity Assay; type: functional, cell-based; conditions: Homo sapiens
Summary of the method: (§4)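 MTT cell-growth assay in human cell lines: cells harvested and seeded at 1000 cells/well in 96-well plates. Compound added after 24 h, then cultures incubated a further 6 days at 37 °C. Growth measured with and without agent.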

[30] = tested on: TE-671; experiment: Evaluated for the inhibitory concentration required to cause growth inhibition of TE-671 cell line of central nervous system (CNS)using the MTT Cytotoxicity Assay; type: functional, cell-based; conditions: Homo sapiens; summary of the method: as §1
[31] = tested on: L1210; experiment: Evaluated for the antineoplastic activity against L1210 leukemia tumor xenograft in nude mice after administering 5 injections (intra peritoneally) at a dose of 36 mg/kg; type: functional, Mus musculus
Summary of the method: (§5)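 Mice bearing L1210 leukemia dosed intraperitoneally once daily for 5 successive days (five injections). Activity reported as % T/C at each dose. Performed under the NCI Developmental Therapeutics Program.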

[32] = tested on: SK-MEL-5; experiment: Evaluated for the inhibitory concentration required to cause growth inhibition of SK-MEL-5 melanoma cell line using the MTT Cytotoxicity Assay; type: functional, cell-based; conditions: Homo sapiens; summary of the method: as §1
[33] = Evaluated for the antineoplastic activity against M5 sarcoma tumor xenograft in nude mice after administering 4 injections (intra peritoneally) at a dose of 25 mg/kg; type: functional, Mus musculus; summary of the method: as §3
[34] = tested on: L1210; experiment: Evaluated for the antineoplastic activity against L1210 leukemia tumor xenograft in nude mice after administering 5 injections (intra peritoneally) at a dose of 60 mg/kg; type: functional, Mus musculus; summary of the method: as §5
[35] = tested on: U-251; experiment: Evaluated for the inhibitory concentration required to cause growth inhibition of U251 cell line of central nervous system (CNS) using the MTT Cytotoxicity Assay; type: functional, cell-based; conditions: Homo sapiens; summary of the method: as §4
[36] = tested on: A704; experiment: Evaluated for the inhibitory concentration required to cause growth inhibition of A704Rem- renal cell line using the MTT Cytotoxicity Assay; type: functional, cell-based; conditions: Homo sapiens; summary of the method: as §1
[37] = tested on: NCI/ADR-RES; experiment: Evaluated for the inhibitory concentration required to cause growth inhibition of MCF-7ADR breast cell line using the MTT Cytotoxicity Assay; type: functional, cell-based; conditions: Homo sapiens; summary of the method: as §1
[38] = tested on: NCI-H322M; experiment: Evaluated for the inhibitory concentration required to cause growth inhibition of H322M cell line of lung using the Microculture Tetrazolium (MTT) Cytotoxicity Assay; type: functional, cell-based; conditions: Homo sapiens; summary of the method: as §1
[39] = tested on: Malme-3M; experiment: Evaluated for the inhibitory concentration required to cause growth inhibition of MALME-3M melanoma cell line using the MTT Cytotoxicity Assay; type: functional, cell-based; conditions: Homo sapiens; summary of the method: as §1
[40] = tested on: A 172; experiment: Evaluated for the inhibitory concentration required to cause growth inhibition of A172Mer- cell line of central nervous system (CNS) using the MTT Cytotoxicity Assay; type: functional, cell-based; conditions: Homo sapiens; summary of the method: as §1
[41] = Evaluated for the antineoplastic activity against LOX amelanotic melanoma tumor xenograft in nude mice after administering 3 injections (intra peritoneally) at a dose of 25 mg/kg; type: functional, Homo sapiens; summary of the method: as §2
[42] = tested on: NCI-H460; experiment: Evaluated for the inhibitory concentration required to cause growth inhibition of H460 cell line of lung using the Microculture Tetrazolium (MTT) Cytotoxicity Assay; type: functional, cell-based; conditions: Homo sapiens; summary of the method: as §1
[43] = tested on: L1210; experiment: Evaluated for the antineoplastic activity against L1210 leukemia tumor xenograft in nude mice after administering 5 injections (intra peritoneally) at a dose of 21.6 mg/kg; type: functional, Mus musculus; summary of the method: as §5
[44] = tested on: A-427; experiment: Evaluated for the inhibitory concentration required to cause growth inhibition of A427Mer- cell line of lung using the MTT Cytotoxicity Assay; type: functional, cell-based; conditions: Homo sapiens; summary of the method: as §1

C/N=N\N(C)C(=O)NC
IC50 [1]: 37 µM
IC50 [2]: 35 µM
T/C [3]: 188%
IC50 [4]: 38 µM
T/C [5]: 15%
IC50 [6]: 50 µM
IC50 [7]: 22 µM
T/C [8]: -34%
IC50 [9]: 35 µM
IC50 [10]: 40 µM
IC50 [11]: 70 µM
IC50 [12]: 30 µM
IC50 [13]: 65 µM
T/C [14]: -27%
T/C [15]: 177%
T/C [16]: 6%
T/C [17]: 8%
IC50 [18]: 19 µM
IC50 [19]: 24 µM
T/C [20]: -13%
IC50 [21]: 75 µM
T/C [22]: -55%
IC50 [23]: 50 µM
T/C [24]: 230%
IC50 [25]: 37 µM
IC50 [26]: 60 µM
T/C [27]: 136%
T/C [28]: 131%
IC50 [29]: 30 µM
IC50 [30]: 46 µM
T/C [31]: 146%
IC50 [32]: 20 µM
T/C [33]: 158%
T/C [34]: 186%
IC50 [35]: 33 µM
IC50 [36]: 55 µM
IC50 [37]: 35 µM
IC50 [38]: 42 µM
IC50 [39]: 22 µM
IC50 [40]: 24 µM
T/C [41]: 154%
IC50 [42]: 70 µM
T/C [43]: 132%
IC50 [44]: 9 µM
